The values below come from ChEMBL document CHEMBL3864143, “Design, synthesis and biological evaluation of novel non-covalent piperidine-containing peptidyl proteasome inhibitors” (Bioorg Med Chem, 2016).

The structures appear in SMILES notation. Active and inactive are the calls of the source. No cut-off for these calls is given here.

Data set [1] has as its target T1, Proteasome Macropain subunit MB1 (Homo sapiens, UniProt P28074).
T1 sequence (P28074 whole entry): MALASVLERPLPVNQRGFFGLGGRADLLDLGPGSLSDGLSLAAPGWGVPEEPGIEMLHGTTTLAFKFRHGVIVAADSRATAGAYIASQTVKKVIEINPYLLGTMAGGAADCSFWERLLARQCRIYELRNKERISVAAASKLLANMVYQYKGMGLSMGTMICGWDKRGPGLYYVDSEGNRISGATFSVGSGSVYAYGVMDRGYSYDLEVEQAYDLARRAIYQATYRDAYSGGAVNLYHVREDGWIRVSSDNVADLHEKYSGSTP
As to the kind of experiment: Inhibition of chymotrypsin-like activity of human 20S proteasome preincubated for 15 mins followed by addition of Suc-Leu-Leu-Val-Tyr-AMC as substrate by fluorescence analysis. The procedure, abridged:
(§1)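 Purified human proteasome (25 µg/mL working stock) in 100 mM Tris-HCl pH 8.0 preincubated 15 min with compound. Suc-LLVY-AMC added (50 µM as listed), AMC release followed by fluorescence increase at ex 355/em 460 nm. IC50 by sigmoidal variable-slope fit, mean of three independent determinations.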

The target in data set [2] is T1, Proteasome Macropain subunit MB1. Briefly: Inhibition of chymotrypsin-like activity of 20S proteasome (unknown origin) using succinyl-leu-leu-val-tyr-7-amino-4-methyl coumarin as substrate after 15 mins by fluorescent spectroscopic method. The method, boiled down:
as §1

Data set [3] is described as follows: Antiproliferative activity against human RPMI8226 cells measured after 72 hrs by MTS assay. It is filed as functional, cell-based. To be noted: RPMI-8226, 72 h. The method, boiled down: (§2)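 MM-1S seeded at 2×10^4/well and RPMI 8226 at 0.5×10^4/well, exposed to compounds for 72 h. MTS then added at 0.5 mg/mL final for 2–4 h, absorbance read at 490 nm with 690 nm background subtraction. Growth inhibition = (A_control − A_sample)/A_control; IC50 from nonlinear sigmoidal variable-slope dose-response fit.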

The nature of data set [4]: Antiproliferative activity against human MM1S cells measured after 72 hrs by MTS assay. The data set is classed as functional, cell-based. To be noted: MM1.S. The procedure, abridged:
as §2
On the technique in general: Tetrazolium assays rely on reduction of a dye to a coloured formazan, in cell work by metabolically active cells.

Data set [5] in a line: Half life in mouse plasma at 2 uM by LC-MS/MS analysis. The data set is classed as ADME, cell-free. The method, boiled down:
(§3)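 Sodium-heparin mouse plasma or blood, pre-warmed to 37°C, spiked to 2 µM final from a 0.02 mM dosing solution in 0.05 M sodium phosphate with 0.5% BSA; duplicates held at 37°C. Time points quenched with acetonitrile, supernatant diluted 1:1 in water for LC-MS/MS. Percent remaining from analyte/internal-standard peak-area ratio versus time 0; T1/2 from single-phase exponential decay fit.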

Data set [6] is described as follows: Half life in mouse blood at 2 uM by LC-MS/MS analysis. It is filed as ADME, tissue-based. The method, boiled down:
as §3

The target of data set [7] is T2, Proteasome subunit beta type-5 (Mus musculus) (UniProt O55234).
T2 sequence (whole entry): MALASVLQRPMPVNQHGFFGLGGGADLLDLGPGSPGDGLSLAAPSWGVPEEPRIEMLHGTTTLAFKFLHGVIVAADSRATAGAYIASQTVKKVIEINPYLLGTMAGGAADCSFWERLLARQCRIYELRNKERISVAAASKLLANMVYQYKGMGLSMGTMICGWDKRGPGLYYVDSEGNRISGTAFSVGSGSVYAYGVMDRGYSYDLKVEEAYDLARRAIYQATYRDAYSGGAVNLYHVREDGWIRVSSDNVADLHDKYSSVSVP
As to the kind of experiment: Inhibition of chymotrypsin-like activity of 20S proteasome in mouse blood at 0.5 to 12.5 uM preincubated for 40 mins followed by addition of Suc-Leu-Leu-Val-Tyr-AMC as substrate relative to control. The data set is classed as tissue-based. The procedure, abridged: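 Whole blood from normal mice incubated 40 min with compound (compound:serum 1:50 by volume), centrifuged, cells lysed in 5 mM EDTA pH 8.0 at 4°C for 60 min. Lysate protein (Bradford, 100 µg) assayed in 20 mM HEPES pH 8.0, 0.5 mM EDTA, 0.05% SDS, 1% DMSO with 50 µM Suc-LLVY-AMC; fluorescence at ex 355/em 460 nm.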

Broadly, the IC50 is the concentration that gives 50% inhibition. Lower therefore signals greater potency. In data set [1], `O=C(Nc1cnccn1)C1CCN(C(=O)N[C@@H](Cc2ccccc2)C(=O)N[C@@H](CCc2ccccc2)C(=O)NCc2ccccc2Cl)CC1` showed an IC50 of 153 nM.

In turn, `COc1ccc2c(c1)C(CC(=O)N[C@@H](CC(C)C)C(=O)N[C@H](CC(C)C)C(=O)NCc1c(F)cccc1F)CC2=O` (stereo not given in full) gave a 50% inhibitory concentration (IC50) in data set [2] of 140 nM.

One may read the half-life as the time in which the quantity being followed falls by half. Low readings indicate fast loss, high ones slow loss. A word on the inhibition: it is the share of the control response that was lost under treatment. For `O=C(Nc1cccnc1)C1CCN(C(=O)N[C@@H](CCc2ccccc2)C(=O)N[C@@H](CCc2ccccc2)C(=O)NCc2ccccc2Cl)CC1`, the IC50 in data set [1] is 1.4 nM; in data set [3], 13.9 nM; in data set [4], 9.5 nM. In addition, the half-life at 2 µM in data set [5] came to 7.25 h; in data set [6], 2.98 h. This compound showed an inhibition in data set [7] of over 60%.

On to `C[C@H](NC(=O)N1CCC(C(=O)Nc2cnccn2)CC1)C(=O)N[C@@H](CCc1ccccc1)C(=O)NCc1ccccc1Cl`, for which the IC50 in data set [1] stood at 601 nM.

As to `CC(C)C[C@H](NC(=O)[C@H](CCc1ccccc1)NC(=O)CN1CCOCC1)C(=O)N[C@@H](Cc1ccccc1)C(=O)N[C@@H](CC(C)C)C(=O)[C@@]1(C)CO1` [CARFILZOMIB], the results for the IC50 in data set [3] and in data set [4] were 13.2 nM and 1.5 nM, respectively. Besides, the inhibition entry in data set [7] is “Active”.

With `O=C(Nc1ccccn1)C1CCN(C(=O)N[C@@H](CCc2ccccc2)C(=O)N[C@@H](CCc2ccccc2)C(=O)NCc2ccccc2Cl)CC1`, the IC50 in data set [1] is 2.4 nM; in data set [3] it was 24.7 nM; in data set [4], 22.2 nM. The same compound had an inhibition in data set [7] of over 60%.

In the case of `C[C@H](NC(=O)N1CCC(NC(=O)c2cnccn2)CC1)C(=O)N[C@@H](CCc1ccccc1)C(=O)NCc1ccccc1Cl`, inhibition in data set [1] was half-maximal at 670 nM (IC50).

As to `COc1ccc(NC(=O)C2CCN(C(=O)N[C@@H](CCc3ccccc3)C(=O)N[C@@H](CCc3ccccc3)C(=O)NCc3ccccc3Cl)CC2)cc1`, the values for the IC50 in data set [1], in data set [3] and in data set [4] were 15.7 nM, 84.6 nM and 92.9 nM, respectively.

`CC(C)C[C@H](NC(=O)N1CCC(NC(=O)c2cnccn2)CC1)C(=O)N[C@@H](CCc1ccccc1)C(=O)NCc1ccccc1Cl` registered an IC50 in data set [1] of 45.7 nM.

`CC(C)C[C@H](NC(=O)N1CCC(C(=O)Nc2cnccn2)CC1)C(=O)N[C@@H](CCc1ccccc1)C(=O)NCc1ccccc1Cl`: the IC50 turned out to be 16.6 nM in data set [1], 371 nM in data set [3] and 261 nM in data set [4].

Compound `O=C(NC1CCN(C(=O)N[C@@H](CCc2ccccc2)C(=O)N[C@@H](CCc2ccccc2)C(=O)NCc2ccccc2Cl)CC1)c1cnccn1` showed an IC50 in data set [1] of 23.7 nM.

Consider `O=C(NC1CCN(C(=O)N[C@@H](Cc2ccccc2)C(=O)N[C@@H](CCc2ccccc2)C(=O)NCc2ccccc2Cl)CC1)c1cnccn1`, for which, in data set [1], half-maximal inhibition (IC50) required 344 nM.

As for `O=C(Nc1ccccc1)C1CCN(C(=O)N[C@@H](CCc2ccccc2)C(=O)N[C@@H](CCc2ccccc2)C(=O)NCc2ccccc2Cl)CC1`, the IC50 is 3 nM in data set [1], 18.5 nM in data set [3] and 20.2 nM in data set [4]. In data set [7], the inhibition was over 60%.

In the case of `O=C(Nc1ccc(F)cc1)C1CCN(C(=O)N[C@@H](CCc2ccccc2)C(=O)N[C@@H](CCc2ccccc2)C(=O)NCc2ccccc2Cl)CC1`, the figures for the IC50 in data set [1], in data set [3] and in data set [4] were 16.9 nM, 94.3 nM and 107 nM, respectively.

For `O=C(Nc1cnccn1)C1CCN(C(=O)N[C@@H](CCc2ccccc2)C(=O)N[C@@H](CCc2ccccc2)C(=O)NCc2ccccc2Cl)CC1`, the half-maximal inhibitory concentration (IC50) in data set [1] was determined as 14.7 nM; in data set [3], 196 nM; in data set [4], 135 nM.

Regarding `O=C(Nc1nccs1)C1CCN(C(=O)N[C@@H](CCc2ccccc2)C(=O)N[C@@H](CCc2ccccc2)C(=O)NCc2ccccc2Cl)CC1`, the figures for the IC50 in data set [1], in data set [3] and in data set [4] were 4.3 nM, 29.5 nM and 32.5 nM, respectively. In data set [7], this compound gave an inhibition of over 60%.
